Reference: ChEMBL document CHEMBL4304743, “Discovery of ( E)- N1-(3-Fluorophenyl)- N3-(3-(2-(pyridin-2-yl)vinyl)-1 H-indazol-6-yl)malonamide (CHMFL-KIT-033) as a Novel c-KIT T670I Mutant Selective Kinase Inhibitor for Gastrointestinal Stromal Tumors (GISTs)” (J Med Chem, 2019)
pIC50: −log10 of the molar value. Activity calls are given as the source filed them. The calls are words filed in the database; no cut-off is given here.

Columns and labels:
[1] = Apparent clearance in mouse at 1 mg/kg, iv measured after 2 to 720 mins by LC-tandem mass spectrometry analysis; type: ADME, organism-based; conditions: in vivo, read-out: CL(app) (converted)
Method in brief: (§1)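 Mice dosed 1 mg/kg i.v. or 10 mg/kg p.o.; plasma drug levels by LC-MS/MS, parameters by noncompartmental analysis; values not from triplicate testing.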

[2] = Half-life in Sprague-Dawley rat at 1 mg/kg, iv measured after 2 to 720 mins by LC-tandem mass spectrometry analysis; type: ADME, organism-based; conditions: in vivo
Method in brief: (§2)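 Male Sprague-Dawley rats (190-210 g), fasted 12 h, randomized into two groups: 1 mg/kg i.v. or 10 mg/kg p.o., both formulated in 10% DMSO/90% of 5% glucose water. Blood sampled at 2-720 min (i.v.) or 5-720 min (p.o.). Plasma protein-precipitated with methanol, caffeine internal standard, LC-MS/MS. Noncompartmental analysis; triplicate, ±SD.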

Homo sapiens = species on record: Homo sapiens; test: Selectivity ratio, ratio of IC50 for wild-type His-tagged c-KIT (unknown origin) expressed in baculovirus infected sf9 cells to IC50 for His-tagged c-KIT T670I mutant (544 to 935 residues) (unknown origin) expressed in baculovirus infected sf9 cells
Method in brief: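 Purified protein: His-tagged c-KIT wt or T670I, residues 544−935, expressed in baculovirus-infected SF9 cells. Purified by Ni-NTA then Superdex-200. Enzyme (wt 20 ng/µL, T670I 15 ng/µL) preincubated with inhibitor 60 min at room temperature. Then ATP/substrate added (50 µM ATP) and run 1 h at 37 °C. ADP-Glo luminescence read-out; IC50 from fitted dose–response curves.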

[3] = tested on: Mast/stem cell growth factor receptor Kit (Homo sapiens), P10721 [UNDEFINED MUTATION]; test: Inhibition of c-KIT 560 to 578 deletion/T670I double mutant in human GIST5R cells assessed as reduction in S6 phosphorylation at S235/S236 residue at 0.1 uM to 3 uM after 1 hr by Western blot analysis; type: cell-based
Method in brief: (§3)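 Serial compound dilutions applied for 1 h to GIST-T1, GIST-T1-T670I (CRISPR/Cas9 T670I knock-in, clone confirmed by Sanger sequencing) or GIST-5R cells in DMEM with 10% FBS. Cells then lysed and phospho-proteins detected by standard Western blotting.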

[4] = Tmax in Sprague-Dawley rat at 1 mg/kg, iv measured after 2 to 720 mins by LC-tandem mass spectrometry analysis; type: ADME, organism-based; conditions: in vivo
Method in brief: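 Male Sprague–Dawley rats (190-210 g), fasted 12 h, given 1 mg/kg i.v. or 10 mg/kg p.o. in DMSO/5% glucose water (1:9). Blood sampled at 2–720 min (i.v.) or 5–720 min (p.o.). Plasma proteins precipitated with methanol using caffeine internal standard, then LC-MS/MS. Noncompartmental analysis; F = AUC0-∞ ratio corrected for dose; triplicate ±SD.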

[5] = target: T1, Platelet-derived growth factor receptor beta (Homo sapiens, UniProt P09619); test: Binding affinity to wild-type human partial length PDGFRB (V582 to Y1009 residues) expressed in bacterial expression system assessed as enzyme remaining activity at 1 uM by Kinomescan assay relative to control
Method in brief: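 KINOMEscan competition binding panel of 468 kinases and mutants, compound at 1 μM; binding reported as percent of control.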

GISTT1 [6] = test: Antiproliferative activity against human GISTT1 cells harboring c-KIT 560 to 578 deletion mutant incubated for 72 hrs by CCK8 assay; type: functional; conditions: GISTT1, 72 h
Method in brief: (§4)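 Adherent GIST cells seeded at 1.5-5 × 10^4 cells/mL and left overnight at 37 °C, 5% CO2. Medium then replaced with medium holding serial compound dilutions; 72 h incubation. Viability by CCK-8, absorbance at 450 nm, normalized to DMSO control; GI50 from dose-response fit.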

[7] = tested on: Mast/stem cell growth factor receptor Kit (Homo sapiens), P10721 [D816H]; test: Inhibition of TEL fused c-KIT D816H mutant (unknown origin) transfected in mouse BAF3 cells assessed as growth inhibition after 72 hrs by CCK8 assay; type: cell-based
Method in brief: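 Tel-c-KIT-transformed BaF3 lines (IL-3 independent) kept in RPMI 1640 with 10% FBS, 2% L-glutamine and pen/strep. Cells at 1.5 to 5 × 10^4 cells/mL mixed with graded compound and incubated 72 h at 37 °C, 5% CO2. Viability by CCK-8 absorbance at 450 nm, normalized to DMSO. GI50 from dose–response fit.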

Mus musculus [8] = test: Effect on body weight in nude mouse xenografted with human GIST5R cells at 25 to 100 mg/kg, po administered […] via gavage for 28 days; type: ADME, organism-based; conditions: in vivo, 672 h
Method in brief: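 Female nu/nu mice (5 weeks old) given subcutaneous right-flank GIST-5R cells in Matrigel. Dosing began at tumors of 200-400 mm3; randomized, 4 mice per group. Daily oral dosing (QD) at 25, 50 or 100 mg/kg in 0.5% methylcellulose/0.4% Tween80, or vehicle alone, for 28 days. Body weight and tumor volume, (W²×L)/2, measured daily; mean±SEM.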

Mus musculus [9] = test: Inhibition of c-KIT phosphorylation at Y823 residue in tumor of human GIST5R cells xenografted in nude mouse at 100 mg/kg, po administered as single dose and measured at 2 hrs; type: functional, organism-based
Method in brief: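 Female nu/nu mice bearing subcutaneous GIST-5R xenografts (cells in Matrigel, right flank) given one oral gavage dose of 100 mg/kg in HKI suspension (0.5% methocellulose/0.4% Tween80 in ddH2O). Tumors collected over a 2 h time course; p-c-KIT, p-ERK and p-AKT assessed by Western blot; plasma drug levels monitored in parallel.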

[10] = target: Platelet-derived growth factor receptor alpha (Homo sapiens, UniProt P16234); test: Binding affinity to wild-type human partial length PDGFRA (V575 to D1002 residues) expressed in mammalian expression system assessed as enzyme remaining activity at 1 uM by Kinomescan assay relative to control
[11] = AUC (0 to infinity) in Sprague-Dawley rat at 10 mg/kg, po measured after 5 to 720 mins by LC-tandem mass spectrometry analysis; type: ADME, organism-based; set-up: dose 10 mg/kg, route oral, time infinity; conditions: in vivo; method in brief: as §2
GISTT1 [12] = test: Antiproliferative activity against human GISTT1 cells harboring c-KIT 560 to 578 deletion/T670I double mutant incubated for 72 hrs by CCK8 assay; type: functional; conditions: GISTT1, 72 h; method in brief: as §4
[13] = AUC (0 to infinity) in mouse at 1 mg/kg, iv measured after 2 to 720 mins by LC-tandem mass spectrometry analysis; type: ADME, organism-based; set-up: dose 1 mg/kg, time infinity, route intravenous; conditions: in vivo; method in brief: as §1
[14] = AUC (0 to t) in mouse at 1 mg/kg, iv measured after 2 to 720 mins by LC-tandem mass spectrometry analysis; type: ADME, organism-based; conditions: in vivo; method in brief: as §1
[15] = tested on: Mast/stem cell growth factor receptor Kit (Homo sapiens), P10721 [UNDEFINED MUTATION]; test: Inhibition of c-KIT 560 to 578 deletion/T670I double mutant in human GISTT1 cells assessed as reduction in c-KIT autophosphorylation at Y823 residue at 0.1 uM to 3 uM after 1 hr by Western blot analysis; type: cell-based; method in brief: as §3
[16] = target: T1, Platelet-derived growth factor receptor beta; test: Inhibition of wild-type human partial length PDGFRB (V582 to Y1009 residues) expressed in bacterial expression system after 1 hr by Z-LYTE assay

Mast/stem cell growth factor receptor Kit (Homo sapiens), P10721 [UNDEFINED MUTATION], sequence (P10721 whole entry, looked up, stated change not applied, the tested form may be a part): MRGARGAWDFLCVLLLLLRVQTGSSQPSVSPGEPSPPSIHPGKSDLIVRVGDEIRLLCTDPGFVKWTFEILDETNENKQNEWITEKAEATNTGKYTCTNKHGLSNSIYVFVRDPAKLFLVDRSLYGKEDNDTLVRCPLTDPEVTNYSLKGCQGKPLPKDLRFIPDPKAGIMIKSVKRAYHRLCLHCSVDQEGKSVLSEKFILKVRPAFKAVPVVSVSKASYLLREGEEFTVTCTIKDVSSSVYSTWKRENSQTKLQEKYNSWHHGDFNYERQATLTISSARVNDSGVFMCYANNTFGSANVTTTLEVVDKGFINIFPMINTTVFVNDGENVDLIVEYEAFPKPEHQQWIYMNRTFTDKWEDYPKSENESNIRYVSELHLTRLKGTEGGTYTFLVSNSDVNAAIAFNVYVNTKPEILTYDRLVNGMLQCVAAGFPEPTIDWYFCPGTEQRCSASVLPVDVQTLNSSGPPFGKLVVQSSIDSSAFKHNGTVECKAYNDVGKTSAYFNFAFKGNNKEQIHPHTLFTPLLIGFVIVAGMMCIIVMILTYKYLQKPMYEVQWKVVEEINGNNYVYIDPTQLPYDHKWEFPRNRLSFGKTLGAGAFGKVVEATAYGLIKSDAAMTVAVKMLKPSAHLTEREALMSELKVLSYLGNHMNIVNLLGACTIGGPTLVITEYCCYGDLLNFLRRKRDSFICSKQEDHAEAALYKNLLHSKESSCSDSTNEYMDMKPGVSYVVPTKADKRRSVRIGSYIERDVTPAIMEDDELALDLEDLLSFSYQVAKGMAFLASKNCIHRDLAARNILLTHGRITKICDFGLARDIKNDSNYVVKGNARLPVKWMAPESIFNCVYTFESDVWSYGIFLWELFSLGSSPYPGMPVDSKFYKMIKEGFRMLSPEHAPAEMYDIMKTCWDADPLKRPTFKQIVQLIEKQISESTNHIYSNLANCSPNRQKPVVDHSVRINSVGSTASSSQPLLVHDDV
T1 sequence (P09619 whole entry, the tested form may be a part): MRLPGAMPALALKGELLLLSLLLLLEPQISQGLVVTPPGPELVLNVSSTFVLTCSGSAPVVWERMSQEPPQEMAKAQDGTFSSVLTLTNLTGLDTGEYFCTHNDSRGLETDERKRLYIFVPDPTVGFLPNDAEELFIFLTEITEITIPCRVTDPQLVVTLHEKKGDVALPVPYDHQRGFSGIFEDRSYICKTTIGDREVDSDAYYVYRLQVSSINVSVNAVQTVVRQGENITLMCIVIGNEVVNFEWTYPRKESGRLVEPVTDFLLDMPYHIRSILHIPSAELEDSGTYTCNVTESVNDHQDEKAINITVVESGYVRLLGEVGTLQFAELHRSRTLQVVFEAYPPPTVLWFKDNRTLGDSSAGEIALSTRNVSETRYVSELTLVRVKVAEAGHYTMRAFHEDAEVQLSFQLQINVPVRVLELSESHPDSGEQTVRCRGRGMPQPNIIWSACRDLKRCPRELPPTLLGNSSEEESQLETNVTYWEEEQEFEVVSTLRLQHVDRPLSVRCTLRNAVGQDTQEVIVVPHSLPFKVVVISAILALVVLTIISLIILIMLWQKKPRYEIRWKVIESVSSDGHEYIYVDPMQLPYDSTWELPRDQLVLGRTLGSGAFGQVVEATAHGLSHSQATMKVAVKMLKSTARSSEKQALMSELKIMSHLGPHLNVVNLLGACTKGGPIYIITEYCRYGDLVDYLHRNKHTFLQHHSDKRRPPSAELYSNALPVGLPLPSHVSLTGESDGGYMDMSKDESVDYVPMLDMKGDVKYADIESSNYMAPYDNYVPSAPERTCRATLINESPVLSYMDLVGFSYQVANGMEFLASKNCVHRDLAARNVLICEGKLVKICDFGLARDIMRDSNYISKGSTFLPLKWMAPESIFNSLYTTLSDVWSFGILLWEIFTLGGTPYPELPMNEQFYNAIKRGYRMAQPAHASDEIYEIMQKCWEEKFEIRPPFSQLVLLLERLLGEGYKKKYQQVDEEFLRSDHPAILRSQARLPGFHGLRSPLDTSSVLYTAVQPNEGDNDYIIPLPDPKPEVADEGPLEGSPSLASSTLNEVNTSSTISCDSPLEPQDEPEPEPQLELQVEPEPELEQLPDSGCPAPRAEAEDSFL
Platelet-derived growth factor receptor alpha, sequence (P16234 whole entry, the tested form may be a part): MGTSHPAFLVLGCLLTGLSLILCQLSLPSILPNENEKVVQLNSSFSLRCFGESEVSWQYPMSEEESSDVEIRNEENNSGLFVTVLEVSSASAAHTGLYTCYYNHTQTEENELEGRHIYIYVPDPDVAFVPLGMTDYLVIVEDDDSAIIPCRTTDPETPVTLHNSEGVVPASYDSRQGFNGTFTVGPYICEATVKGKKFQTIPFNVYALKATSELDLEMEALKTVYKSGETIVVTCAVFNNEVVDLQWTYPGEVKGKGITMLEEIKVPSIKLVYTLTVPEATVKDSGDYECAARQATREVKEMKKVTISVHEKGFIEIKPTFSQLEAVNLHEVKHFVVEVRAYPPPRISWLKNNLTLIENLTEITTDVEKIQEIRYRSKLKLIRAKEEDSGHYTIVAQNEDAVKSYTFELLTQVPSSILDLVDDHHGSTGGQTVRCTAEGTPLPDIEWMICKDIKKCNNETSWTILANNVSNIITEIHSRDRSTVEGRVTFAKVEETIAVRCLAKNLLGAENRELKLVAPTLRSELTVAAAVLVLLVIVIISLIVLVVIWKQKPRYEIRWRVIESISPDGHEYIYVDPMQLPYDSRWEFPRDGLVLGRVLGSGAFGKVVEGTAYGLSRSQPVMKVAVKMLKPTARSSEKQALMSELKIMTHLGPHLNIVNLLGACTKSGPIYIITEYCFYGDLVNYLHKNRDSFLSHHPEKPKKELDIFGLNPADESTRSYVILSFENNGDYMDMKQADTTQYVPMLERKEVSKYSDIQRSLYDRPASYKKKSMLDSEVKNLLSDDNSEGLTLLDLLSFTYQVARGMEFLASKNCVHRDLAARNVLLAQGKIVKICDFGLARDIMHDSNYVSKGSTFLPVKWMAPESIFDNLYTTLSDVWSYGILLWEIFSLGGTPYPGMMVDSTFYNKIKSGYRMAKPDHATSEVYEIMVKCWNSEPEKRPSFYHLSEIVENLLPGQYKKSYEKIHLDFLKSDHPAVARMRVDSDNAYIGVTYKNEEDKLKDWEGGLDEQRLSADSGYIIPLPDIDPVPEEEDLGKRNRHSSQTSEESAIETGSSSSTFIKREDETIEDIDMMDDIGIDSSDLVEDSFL
Mast/stem cell growth factor receptor Kit (Homo sapiens), P10721 [D816H], sequence (P10721 whole entry D816H, the tested form may be a part): as the sequence (P10721 whole entry, looked up, stated change not applied, the tested form may be a part) above, with D816H counted along it

## O=C(CC(=O)Nc1ccc2c(/C=C/c3ccccn3)n[nH]c2c1)Nc1cccc(F)c1
[1]
  clearance: 18.3 mL/min/kg
[2]
  half-life: 10.4 h
Homo sapiens
  Ratio IC50: 12
[3]
  inhibition: Active
[4]
  Tmax: 1.02 min
[5]
  Activity: 0%
GISTT1 [6]
  GI50: 52 nM
[7]
  GI50: 6840 nM
Mus musculus [8]
  Activity: Non-Toxic
Mus musculus [9]
  inhibition: Active
[10]
  Activity: 3.4%
[11]
  AUC(0-inf): 809 ng·h/mL
GISTT1 [12]
  GI50: 288 nM
[13]
  AUC(0-inf): 901 ng·h/mL
[14]
  AUC(0-t): 898 ng·h/mL
[15]
  inhibition: Active
[16]
  pIC50: 5.68
